Measurements: ChEMBL document CHEMBL4118124, “Quinone skeleton as a new class of irreversible inhibitors against Staphylococcus aureus sortase A” (Bioorg Med Chem Lett, 2018)
The source made the active and inactive calls. No cut-off for these calls is given here.

Legend:
[1] = target: T1, Sortase A (Staphylococcus aureus) (UniProt Q9S446); test: Irreversible binding affinity to Staphylococcus aureus SrtA deltaN24 mutant at Cys184 at 10 fold IC50 preincubated with compound for 1 hr followed by protein dilution by ESI-LC-MS/MS method
T1 sequence (whole entry): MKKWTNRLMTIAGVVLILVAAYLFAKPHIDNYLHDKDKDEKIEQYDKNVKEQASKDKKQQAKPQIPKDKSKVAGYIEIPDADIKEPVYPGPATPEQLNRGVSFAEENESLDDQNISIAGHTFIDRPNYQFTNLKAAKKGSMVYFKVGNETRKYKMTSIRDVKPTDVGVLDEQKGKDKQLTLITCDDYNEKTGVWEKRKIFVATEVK

[2] = tested on: Staphylococcus aureus; test: Growth inhibition of Staphylococcus aureus Newman at 150 uM incubated for 12 hrs measured every hour by spectrophotometry; format: organism-based; settings: in vivo
[3] = target: T1, Sortase A (Staphylococcus aureus); test: Inhibition of Staphylococcus aureus Newman SrtA assessed as decrease in SpA display by FITC-IgG-based fluorescence assay; settings: Staphylococcus aureus subsp. aureus str. Newman
[4] = target: T2, Sortase A (Staphylococcus aureus, UniProt Q9S446); test: Inhibition of Staphylococcus aureus SrtA deltaN24 mutant transpeptidation activity using abz-LPATG-dnp as substrate preincubated for 10 mins followed by substrate addition measured every 2 mins for 20 mins by FRET assay
[5] = target: T1, Sortase A (Staphylococcus aureus); test: (§1) Irreversible inhibition of Staphylococcus aureus SrtA deltaN24 mutant transpeptidation activity using abz-LPATG-dnp as substrate incubated for 5 to 25 mins by FRET assay
[6] = target: T2, Sortase A; test: as §1
[7] = target: T1, Sortase A (Staphylococcus aureus); test: Binding affinity to Staphylococcus aureus 15N-labelled SrtA deltaN59 C184A mutant at 1:0, 1:1, 1:2, 1:5 and 1:10 molar ratio of protein and compound by 2D 1H-15N HSQC spectra method
[8] = target: T1, Sortase A (Staphylococcus aureus); test: Inhibition of Staphylococcus aureus Newman SrtA assessed as decrease in SpA display by SDS/PAGE immunoblotting assay; settings: Staphylococcus aureus subsp. aureus str. Newman
[9] = target: T2, Sortase A; test: (§2) Inhibition of Staphylococcus aureus SrtA deltaN24 mutant assessed as decrease in transpeptidation of IsdA (64 to 323 residues) incubated for 1.25 hrs in presence of NH2-Gly3 nucleophile by SDS-PAGE method
Summary of the method: (§3)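 Affinity-purified IsdA64–323, a natural SrtA substrate, incubated with purified SrtA ΔN24 and NH2-Gly3 nucleophile, with or without compound. Sorting-signal cleavage giving the transpeptidation product resolved by SDS-PAGE; inhibition seen as partial or complete loss of product.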

[10] = target: T1, Sortase A (Staphylococcus aureus); test: Irreversible binding affinity to Staphylococcus aureus SrtA deltaN24 mutant at 10 fold IC50 preincubated with compound for 1 hr followed by protein dilution by ESI-LC/MS method
[11] = target: T1, Sortase A (Staphylococcus aureus); test: Binding affinity to Staphylococcus aureus 15N-labelled SrtA deltaN59 mutant at 1:0 and 1:1 molar ratio of protein and compound by 2D 1H-15N HSQC spectra method
[12] = target: T1, Sortase A (Staphylococcus aureus); test: Irreversible inhibition of Staphylococcus aureus SrtA deltaN24 mutant transpeptidation activity using abz-LPATG-dnp as substrate assessed as ratio Kinact to Ki incubated for 5 to 25 mins by FRET assay
[13] = target: T1, Sortase A (Staphylococcus aureus); test: Irreversible inhibition of Staphylococcus aureus SrtA deltaN24 mutant transpeptidation activity using […] as substrate assessed as remaining activity at 10 fold IC50 preincubated for 1 hr followed by protein dilution and subsequent substrate addition measured every 2 mins for 20 mins by FRET assay relative to control
[14] = tested on: Staphylococcus aureus; test: Antibiofilm activity against Staphylococcus aureus Newman assessed as inhibition of biofilm biomass after 18 hrs by crystal violet staining-based assay; format: functional, organism-based
[15] = tested on: Staphylococcus aureus; test: Growth inhibition of Staphylococcus aureus Newman at 50 uM measured every hour; format: organism-based; settings: in vivo
[16] = target: T1, Sortase A (Staphylococcus aureus); test: as §2; summary of the method: as §3

**Q.** What does the source list for O=C1C[C@H]2O[C@H](CCc3ccccc3)C3=C(C(=O)C=CC3=O)[C@H]2O1?
**A.** Activity [1]: Active; growth inhibition (GI) [2]: Non-Toxic; inhibition [3]: Dose-dependent effect; IC50 [4]: 6.2 µM; Kinact [5]: 0.0388 min⁻¹; Ki [6]: 3.57 µM; Activity [7]: inactive; inhibition [8]: Dose-dependent effect; IC50 [9]: 10 µM; Activity [10]: Active; Activity [11]: Active; Ratio [12]: 0.0109 µM⁻¹ min⁻¹; Activity [13]: < 10%; inhibition [14]: Dose-dependent effect

**Q.** Which “growth inhibition (GI)” value [2] does the source give for O=C1C[C@H]2O[C@@H](CCc3ccccc3)C3=C(C(=O)C=CC3=O)[C@H]2O1 here?
**A.** Non-Toxic

**Q.** And the inhibition [3]?
**A.** Dose-dependent effect

**Q.** What about the IC50 [4] of the same molecule?
**A.** 19.4 µM

**Q.** And the inhibition [8]?
**A.** Dose-dependent effect

**Q.** And the IC50 [9]?
**A.** 50 µM

**Q.** And the Activity [13]?
**A.** < 10%

**Q.** And the inhibition [14]?
**A.** Dose-dependent effect

**Q.** Which results are given for CC(C)=CC[C@@H](O)C1=CC(=O)c2c(O)ccc(O)c2C1=O [SHIKONIN]?
**A.** IC50 [4]: 0.3 µM; growth inhibition (GI) [15]: Toxic; IC50 [9]: 5 µM

**Q.** With CCCNC1=C(C)C(=O)c2c(/C=C/S(=O)(=O)c3ccccc3)cccc2C1=O as the molecule, how does the IC50 [4] read?
**A.** > 50 µM

**Q.** What about the inhibition [16] of the same molecule?
**A.** inactive

**Q.** With CC(C)=CC[C@H](O)C1=CC(=O)c2c(O)ccc(O)c2C1=O [ALKANNIN] as the molecule, how does the IC50 [4] read?
**A.** 0.36 µM

**Q.** And the “growth inhibition (GI)” value [15]?
**A.** Toxic

**Q.** What about the IC50 [9] of the same molecule?
**A.** 5 µM
